Data taken from ChEMBL document CHEMBL2375242, “Synthesis of (S)-FTY720 vinylphosphonate analogues and evaluation of their potential as sphingosine kinase 1 inhibitors and activators” (Bioorg Med Chem, 2013).
Activity calls are given as the source filed them. The rule behind the calls is not given here.

Tests used:
[1] = target: T1, Sphingosine kinase 1 (Homo sapiens, UniProt Q9NYA1); test: Activity at recombinant GFP-tagged SK1 (unknown origin) expressed in HEK293 cells at 50 uM after 30 mins by Cerenkov counting analysis; format: cell-based
T1 sequence (Q9NYA1 whole entry): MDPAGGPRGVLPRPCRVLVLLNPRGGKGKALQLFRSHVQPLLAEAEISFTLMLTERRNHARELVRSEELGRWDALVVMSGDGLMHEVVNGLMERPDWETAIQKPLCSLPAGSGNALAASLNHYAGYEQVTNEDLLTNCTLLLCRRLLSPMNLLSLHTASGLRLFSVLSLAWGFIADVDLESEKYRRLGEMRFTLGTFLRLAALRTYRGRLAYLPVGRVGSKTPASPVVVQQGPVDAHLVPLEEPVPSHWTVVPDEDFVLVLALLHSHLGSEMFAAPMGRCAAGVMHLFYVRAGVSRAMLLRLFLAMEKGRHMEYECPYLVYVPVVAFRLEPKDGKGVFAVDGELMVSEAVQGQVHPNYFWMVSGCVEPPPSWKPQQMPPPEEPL

[2] = target: T1, Sphingosine kinase 1; test: Inhibition of recombinant GFP-tagged SK1 (unknown origin) expressed in HEK293 cells using sphingosine as substrate at 50 uM after 30 mins by Cerenkov counting analysis relative to control; format: cell-based
Outline: (§1)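 Lysate of HEK 293 cells stably overexpressing GFP-SK1 (30 μg protein) was incubated for 30 min at 30 °C with 3 μM sphingosine (Km) in Triton X-100 and 250 μM [γ-32P]ATP in 10 mM MgCl2, at pH 7.4 Tris buffer with phosphatase and protease inhibitors. Compounds were in DMSO; the control was 5% DMSO. [32P]-S1P was extracted into 1-butanol/KCl and measured by Cerenkov counting. Activity is % of the sphingosine-alone control, n = 3, mean ± S.E.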

[3] = target: T1, Sphingosine kinase 1; test: Activation of recombinant GFP-tagged SK1 (unknown origin) expressed in HEK293 cells using sphingosine as substrate at 50 uM after 30 mins by Cerenkov counting analysis relative to control; format: cell-based; outline: as §1
[4] = target: T1, Sphingosine kinase 1; test: Activation of recombinant GFP-tagged SK1 (unknown origin) expressed in HEK293 cells using sphingosine as substrate after 30 mins by Cerenkov counting analysis; format: cell-based
Outline: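 Enzyme source: lysates (30 μg) of HEK 293 cells stably overexpressing GFP-SK1, cultured in DMEM/10% FCS with geneticin. Reaction run 30 min at 30 °C with 3 μM sphingosine in Triton X-100 (0.063% final) and 250 μM [γ-32P]ATP in 10 mM MgCl2, pH 7.4 Tris buffer. Compound added in DMSO; control is 5% DMSO, set as 100% activity. [32P]-S1P is extracted into butanol and read by Cerenkov counting. EC50 from concentration-response, n = 3.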

[5] = target: T1, Sphingosine kinase 1; test: Competitive inhibition of SK1 (unknown origin) in presence of ATP
[6] = target: T1, Sphingosine kinase 1; test: Uncompetitive inhibition of SK1 (unknown origin) in presence of ATP
[7] = target: T1, Sphingosine kinase 1; test: Inhibition of recombinant GFP-tagged SK1 (unknown origin) expressed in HEK293 cells using sphingosine as substrate at 50 uM after 30 mins by Cerenkov counting analysis relative to control
[8] = target: T1, Sphingosine kinase 1; test: Uncompetitive inhibition of recombinant SK1 (unknown origin) expressed in HEK293 cells after 15 to 20 mins by Cornish-Bowden plot analysis in presence of sphingosine; format: cell-based
[9] = target: T1, Sphingosine kinase 1; test: Activation of recombinant GFP-tagged SK1 (unknown origin) expressed in HEK293 cells using sphingosine as substrate above 50 uM after 30 mins by Cerenkov counting analysis; format: cell-based; outline: as §1

Activity [1] | inhibition [2] | SMILES | Activity [3] [%] | EC50 [4] [µM] | other results
inactive | 35% | CCCCCCCCc1ccc(CC[C@]2(N)CCC(=O)OC2)cc1 |  |  | 
inactive | inactive | CCCCCCCCc1ccc(CC[C@](N)(/C=C/C(=O)O)CO)cc1 |  |  | 
inactive | 20% | CCCCCCCCc1ccc(CC[C@](N)(/C=C/P(=O)(O)O)CF)cc1 |  |  | 
 |  | CCCCCCCCc1ccc(CC[C@](N)(/C=C/P(=O)(O)O)CO)cc1 |  |  | Kic [5]: 10 µM; Kiuc [6]: 65 µM; inhibition [7]: 62.7%; Kiuc [8]: 14.5 µM

SMILES | Activity [1] | inhibition [2] | Activity [3] [%] | EC50 [4] [µM] | other results
CCCCCCCCc1ccc(CC[C@](/C=C/P(=O)(O)O)(CF)N=[N+]=[N-])cc1 | inactive |  | 30 | 5.7 | 
CCCCCCCCc1ccc(CC[C@](/C=C/P(=O)(O)O)(CO)N=[N+]=[N-])cc1 | inactive |  | 30 | 8.3 | Activity [9]: inactive
